# Laboratory results from ChEMBL document CHEMBL1121721 (J Med Chem, 1981).
# Legend:
# Mu-type opioid receptor = Mu-type opioid receptor (Cavia porcellus, UniProt P97266); experiment: Inhibitory potency against Opioid receptor mu 1 in longitudinal muscle preparation of guinea pig ileum; type: tissue-based
# Method in brief: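 Guinea pig ileum was electrically stimulated to contract, and inhibition was measured at six concentrations per compound, with six to eight assays each. Methionine-enkephalin served as the internal standard in every assay. IC50 was obtained by regression analysis.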
# Mus musculus [1] = experiment: Analgesic activity of compound (1.98 nM) in mice after icv administration; type: functional
# Method in brief: (§1)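 Swiss mice (20–22 g) got icv injections of compound freshly dissolved in saline, in a constant 5 μL. Hind-paw lick latency on a 65 ± 1 °C hot plate was read 15 min after injection. Animals with control latency above 9 s were rejected. Values are mean ± SEM, with n per group.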
# [2] = Ratio of IC50 evaluated in GPI to MVD; type: functional
# Method in brief: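 IC50 values were determined on electrically stimulated guinea pig ileum and on mouse vas deferens. Each used six concentrations with six to eight assays each, methionine-enkephalin as internal standard, and regression analysis. The ratio is GPI IC50 over MVD IC50.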
# [3] = target: Delta-type opioid receptor (Mus musculus, UniProt P32300); experiment: Inhibitory potency against delta Opioid receptor delta 1 in longitudinal muscle preparation of mouse vas deferens
# Chain of Delta-type opioid receptor (P32300 whole entry): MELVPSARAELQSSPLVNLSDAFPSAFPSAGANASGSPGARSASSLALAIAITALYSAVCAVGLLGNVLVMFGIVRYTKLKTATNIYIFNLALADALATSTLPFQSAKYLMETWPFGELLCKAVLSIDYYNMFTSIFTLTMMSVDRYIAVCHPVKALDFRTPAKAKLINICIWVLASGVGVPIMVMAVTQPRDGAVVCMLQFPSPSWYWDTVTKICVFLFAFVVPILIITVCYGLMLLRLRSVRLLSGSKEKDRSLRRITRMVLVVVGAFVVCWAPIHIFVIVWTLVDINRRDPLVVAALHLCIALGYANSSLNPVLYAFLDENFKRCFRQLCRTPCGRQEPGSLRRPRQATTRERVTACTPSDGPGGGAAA
# Mus musculus [4] = organism: Mus musculus; experiment: Relative potency of compound verses morphine for analgesic activity in mice; type: functional
# Mus musculus [5] = experiment: Analgesic activity of compound (1.46+diprenorphine) in mice after icv administration; type: functional
# Method in brief: (§2)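 Swiss mice (20–22 g) got naloxone 1 mg/kg sc or diprenorphine 0.5 mg/kg sc 15 min before icv compound, given in saline in a constant 5 μL. Hind-paw lick latency on a 65 ± 1 °C hot plate was read 15 min after icv injection. Mice with control latency over 9 s were excluded. Values are mean ± SEM, with n.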
# Mus musculus [6] = experiment: Analgesic activity of compound (1.46 nM) in mice after icv administration; type: functional; method in brief: as §1
# Mus musculus [7] = experiment: Analgesic activity of compound (1.46+naloxone) in mice after icv administration; type: functional; method in brief: as §2
# Mus musculus [8] = experiment: Analgesic activity of compound (2.66 nM) in mice after icv administration; type: functional; method in brief: as §1
# Mus musculus [9] = experiment: Analgesic activity of compound (1.45 nM) in mice after icv administration; type: functional; method in brief: as §1
# Mus musculus [10] = experiment: Analgesic activity of compound (1.48 nM) in mice after icv administration; type: functional; method in brief: as §1
# Chain of Mu-type opioid receptor (P97266 whole entry): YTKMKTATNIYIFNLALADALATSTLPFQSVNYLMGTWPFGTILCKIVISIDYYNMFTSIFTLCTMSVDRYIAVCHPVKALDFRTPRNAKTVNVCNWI
Compound,IC50 (Mu-type opioid receptor) [nM],Ratio [2],IC50 [3] [nM],Relative potency (Mus musculus [4]),other results
CSCC[C@H](NC(=O)[C@H](Cc1ccccc1)NC(=O)CNC(=O)CNC(=O)[C@@H](N)Cc1ccc(O)cc1)C(=O)O,200,,,,
CC(C)CC(C)NC(=O)CNC(=O)[C@H](C)NC(=O)[C@@H](N)Cc1ccc(O)cc1 (stereo not given in full),182,0.15,1220,1,Hind-paw lick latency time (Mus musculus [1]): 25 s
CC(C)C[C@H](NC(=O)[C@H](Cc1ccccc1)NC(=O)CNC(=O)[C@H](CO)NC(=O)[C@@H](N)Cc1ccc(O)cc1)C(=O)N[C@H](C(=O)O)[C@@H](C)O,360,,,,Hind-paw lick latency time (Mus musculus [5]): 6.6 s; Hind-paw lick latency time (Mus musculus [6]): 32.6 s; Hind-paw lick latency time (Mus musculus [7]): 10.5 s
C[C@H](NC(=O)[C@@H](N)Cc1ccc(O)cc1)C(=O)NCC(=O)N(C)[C@@H](Cc1ccccc1)C(=O)N[C@@H](CC[S+](C)[O-])C(=O)O (stereo not given in full),7.2,0.46,15.7,>100,
CC(C)C[C@@H](NC(=O)[C@H](Cc1ccccc1)NC(=O)CNC(=O)[C@@H](C)NC(=O)[C@@H](N)Cc1ccc(O)cc1)C(=O)O [DADLE],47.8,,,,
CN1CC[C@]23c4c5ccc(O)c4O[C@H]2[C@@H](O)C=C[C@H]3[C@H]1C5 [MORPHINE],,,,,Hind-paw lick latency time (Mus musculus [8]): 25.2 s
H-YAGFMT-OH,240,220,1.09,2,Hind-paw lick latency time (Mus musculus [9]): 29.3 s
H-YGGFMT-OH,380,62,6.1,>0.1,Hind-paw lick latency time (Mus musculus [10]): 6.5 s
H-YMGFP-NH2,21.9,0.95,23.1,25,
